Each block holds one molecule with its values, some of them ahead of it. Non-standard residues stand in square brackets, D forms with d. No end group written: not given here. *: point of attachment. FITC = O=C1OC2(c3ccc(O)cc3Oc3cc(O)ccc32)c2ccc(NC(=S)*)cc21
How the values were obtained:
GST-Bcl-2 [1] = target: T1, GST-Bcl-2 (Homo sapiens, UniProt P10415); test: FP competition assay, GST-Bcl-2; assay type: binding; settings: 200 nM GST-Bcl-2, 20 nM FITC-NuBCP-r8, PBS pH 7.6, 25°C, triplicate
[2] = test system: Jurkat cells stably expressing Bcl-2; test: Apoptosis of Jurkat cells stably expressing Bcl-2; assay type: cell-based; settings: Figure S3
Outline: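 Jurkat cells stably carrying an empty neo vector or a Bcl-2 expression vector, with Bcl-2 levels checked by immunoblot. Cells were exposed to the test peptide (10 µM) in medium with 5% FBS for 36 h. Apoptosis was scored by DAPI nuclear morphology.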

Bcl-2^−/−MEFs = test: Apoptosis of Bcl-2 knockout MEFs; assay type: cell-based, mouse; settings: STS 0.1 µM or Bad BH3 peptide 10 µM, 36 h, DAPI
Outline: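 Wild-type and Bcl-2−/− MEFs, with Bcl-2 status confirmed by immunoblotting, were exposed to staurosporine (0.1 µM) or Bad BH3 peptide (10 µM) for 36 h. Peptide treatments used medium with 10% FBS unless otherwise specified. Apoptosis was scored from nuclear morphology after DAPI staining.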

CEM leukemia cells = test: Killing of CEM leukemia cells stably expressing Bcl-2; assay type: cell-based; settings: Figure S4
GST-Bcl-2 [3] = target: T1, GST-Bcl-2; test: circular dichroism
GST-Bcl-2/1-90 [4] = target: GST-Bcl-2/1-90 (UniProt P10415); test: fluorescence polarisation
Chain of GST-Bcl-2/1-90 (UniProt P10415) (P10415 1-90): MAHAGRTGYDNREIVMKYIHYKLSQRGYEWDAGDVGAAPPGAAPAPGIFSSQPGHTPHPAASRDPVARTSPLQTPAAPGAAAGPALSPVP

GST-Bcl-2 [5] = target: T1, GST-Bcl-2; test: FP binding to GST-Bcl-2; settings: 200 nM protein, 20 nM FITC peptide-r8, PBS pH 7.6, 25°C, triplicate
Outline: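 GST-Bcl-2 (200 nM) was incubated briefly with FITC-labelled, r8-fused test peptide (20 nM) in PBS, pH 7.6, at 25°C, in triplicate. GST-Bcl-XL and GST served as comparison proteins. Polarization was read at excitation 485 nm and emission 530 nm once the signal stabilized within 20 min. Kd was calculated from single-site binding curves and reported as mean ± SD.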

GST = test: FP binding to GST; settings: 200 nM protein, 20 nM FITC peptide-r8, PBS pH 7.6, 25°C
Outline: (§1)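 Fluorescence polarization: 200 nM protein (GST or GST-Bcl-XL) was incubated with FITC-labelled r8 test peptide (20 nM) in PBS, pH 7.6, at 25°C, in triplicate. FP was read once the signal stabilized within 20 min (excitation 485 nm, emission 530 nm). Results are mean ± SD.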

GST-Bcl-XL [6] = target: GST-Bcl-XL (Homo sapiens, UniProt Q07817); test: FP binding to GST-Bcl-XL; settings: 200 nM protein, 20 nM FITC peptide-r8, PBS pH 7.6, 25°C
Chain of GST-Bcl-XL (Homo sapiens, UniProt Q07817) (Q07817 whole entry): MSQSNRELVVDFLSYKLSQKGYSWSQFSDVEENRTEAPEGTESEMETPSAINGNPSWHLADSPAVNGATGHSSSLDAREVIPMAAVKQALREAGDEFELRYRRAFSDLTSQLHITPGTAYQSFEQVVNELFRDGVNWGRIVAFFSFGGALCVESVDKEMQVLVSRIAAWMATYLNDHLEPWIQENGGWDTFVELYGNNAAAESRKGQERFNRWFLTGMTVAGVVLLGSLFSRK
Outline: as §1

Bcl-B = test: Co-IP with Bcl-B; assay type: binding; settings: HEK293T
Outline: (§2)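 HEK293T cells were transfected with GFP-Nur77/478-504 (2 µg), with or without a Myc-tagged Bcl-2 family member plasmid (0.8 µg). Lysates were immunoprecipitated and complexes detected by western blot. Input was 5% of lysate, and one of three experiments is shown.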

Bfl-1 = test: Co-IP with Bfl-1; assay type: binding; settings: HEK293T
Outline: as §2

[7] = test system: mitochondria (RFP-Mito), H460 cells; test: Mitochondrial targeting in H460 cells; assay type: cell-based; settings: FITC-D-NuBCP-9-r8 6 µM, 2 hr, or GFP fusions transfected 12 hr
Outline: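 H460 cells on glass coverslips were transfected with RFP-Mito (50 ng) plus GFP fused to Nur77 residues 489–497 or 478–504 (50 ng) for 12 hr. In a second arm, cells were transfected with RFP-Mito for 12 hr and then treated with 6 µM FITC-labelled, r8-fused test peptide for 2 hr. Subcellular fluorophore localization was analysed by confocal microscopy.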

Bax = Bax activation in Bcl-2 knockout MEFs; assay type: cell-based, mouse; settings: NuBCP-9 10 µM 16 hr; or GFP-Nur77/478-504 cotransfected with Bcl-2
Outline: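 Bcl-2−/− MEFs were run with wild-type MEFs and exposed to the test peptide (10 µM) for 16 hr. Alternatively, Bcl-2−/− MEFs were cotransfected with Bcl-2 (1 µg) plus GFP or GFP-Nur77/478-504 (1 µg). Active Bax was immunostained with 6A7 antibody and read by flow cytometry. Comparisons were treated vs untreated, or GFP-only vs Bcl-2-coexpressing cells from the same transfection.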

[8] = test system: various cancer cell lines; test: Apoptosis induction, various cancer cell lines; assay type: cell-based
[9] = test system: normal primary mammary epithelial cells; test: Apoptosis of normal primary mammary epithelial cells; assay type: cell-based; settings: 24 h, Annexin V; r8 conjugate
Outline: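 Normal primary mammary epithelial cells were run alongside ZR-75-1 breast cancer cells. They were exposed to the r8-conjugated test peptide for 24 h in medium with 10% FBS. Apoptosis was read by Annexin V binding on flow cytometry.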

GST-Bcl-2 [10] = target: GST-Bcl-2 (UniProt P10415 1-239); test: circular dichroism
Chain of GST-Bcl-2 (UniProt P10415 1-239) (P10415 whole entry): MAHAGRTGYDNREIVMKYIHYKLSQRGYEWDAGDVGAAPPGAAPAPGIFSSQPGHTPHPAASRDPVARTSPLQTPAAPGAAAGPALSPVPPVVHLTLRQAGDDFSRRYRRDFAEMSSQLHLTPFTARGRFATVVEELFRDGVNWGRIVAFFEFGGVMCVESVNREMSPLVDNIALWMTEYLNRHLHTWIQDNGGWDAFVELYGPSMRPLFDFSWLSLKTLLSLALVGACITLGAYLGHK

GST-Bcl-XL [11] = target: GST-Bcl-XL (UniProt Q07817-1 1-233); test: fluorescence polarisation
Chain of GST-Bcl-XL (UniProt Q07817-1 1-233) (Q07817 whole entry): as the sequence (Q07817 whole entry) above

GST-Bcl-2/1-90 [12] = target: GST-Bcl-2/1-90 (UniProt P10415 1-90); test: fluorescence polarisation
Chain of GST-Bcl-2/1-90 (UniProt P10415 1-90) (P10415 1-90): as the sequence (P10415 1-90) above

T1 sequence (P10415 whole entry): as the sequence (P10415 whole entry) above
Chain of D-NuBCP-9 (unlabeled, in vitro assays) (P22736 whole entry, looked up): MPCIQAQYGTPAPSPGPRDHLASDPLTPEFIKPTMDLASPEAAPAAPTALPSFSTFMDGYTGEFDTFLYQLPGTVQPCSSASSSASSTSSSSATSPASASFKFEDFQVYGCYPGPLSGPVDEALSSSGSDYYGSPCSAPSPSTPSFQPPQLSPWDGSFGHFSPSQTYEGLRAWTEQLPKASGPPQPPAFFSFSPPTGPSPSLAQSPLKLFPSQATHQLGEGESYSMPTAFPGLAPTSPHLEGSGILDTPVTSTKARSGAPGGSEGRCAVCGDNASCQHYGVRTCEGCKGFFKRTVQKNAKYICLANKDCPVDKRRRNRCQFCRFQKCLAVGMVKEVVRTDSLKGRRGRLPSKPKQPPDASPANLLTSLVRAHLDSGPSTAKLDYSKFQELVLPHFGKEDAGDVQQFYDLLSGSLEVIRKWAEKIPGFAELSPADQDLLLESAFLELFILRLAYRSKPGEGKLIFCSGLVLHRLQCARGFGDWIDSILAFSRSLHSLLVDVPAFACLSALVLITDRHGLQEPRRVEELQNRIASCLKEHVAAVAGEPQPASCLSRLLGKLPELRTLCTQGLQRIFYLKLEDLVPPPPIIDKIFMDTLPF
Chain of FITC-D-NuBCP-9-r8 (P22736 whole entry, looked up): as above

Molecule: CN(C)CC[C@H](CSc1ccccc1)Nc1ccc(S(=O)(=O)NC(=O)c2ccc(N3CCN(Cc4ccccc4-c4ccc(Cl)cc4)CC3)cc2)cc1[N+](=O)[O-] [ABT-737]
competition with FITC-NuBCP-9 binding to GST-Bcl-2 (GST-Bcl-2 [1]): failure of either a BH3 peptide (Bak BH3) or a potent small molecule inhibitor (ABT-737) that targets the Bcl-2 BH3- binding site to reduce FITC-NuBCP-9 binding to GST-Bcl-2

Molecule: CN[C@@H]1C[C@H]2O[C@@](C)([C@@H]1OC)n1c3ccccc3c3c4c(c5c6ccccc6n2c5c31)C(=O)NC4 [STS, staurosporine]
effect of Bcl-2 overexpression on apoptosis [2]: attenuated by Bcl-2 overexpression in Jurkat cells | effect of Bcl-2 knockout on death effect (Bcl-2^−/−MEFs): enhanced in Bcl-2^−/−MEFs | effect of stable Bcl-2 expression on killing (CEM leukemia cells): prevented the killing

Molecule: D-NuBCP-9 (unlabeled, in vitro assays) (from UniProt P22736 489-497) (peptide)
Kd (GST-Bcl-2 [3]): 2 µM | stoichiometry N (GST-Bcl-2 [3]): 1

Molecule: FITC-NuBCP-9: FITC-labeled NuBCP-9 (r8) ({FITC}-FSRSLHSLL; also: r8 (D-Arg octamer) attached, end not given here)
FP change with GST-Bcl-2 (GST-Bcl-2 [5]): induced a concentration-dependent FP of FITC-NuBCP-9 and FITC-D-NuBCP-9 | FP change with GST (GST): neither GST-Bcl-XL nor GST, induced a concentration-dependent FP | FP change with GST-Bcl-XL (GST-Bcl-XL [6]): neither GST-Bcl-XL nor GST, induced a concentration-dependent FP

Molecule: GFP-Nur77/478-504: residues 478–504 of Nur77 fused with green fluorescence protein (GFGDWIDSILAFSRSLHSLLVDVPAFA; also: fused with GFP, end not given here)
binding to Bcl-B (Bcl-B): bound to anti-apoptotic Bcl-2 family members, Bcl-B and Bfl-1 | binding to Bfl-1 (Bfl-1): bound to anti-apoptotic Bcl-2 family members, Bcl-B and Bfl-1 | co-localization with RFP-Mito [7]: co-localized extensively with RFP-Mito | Bax activation, Bcl-2^−/−MEFs (Bax): Expression of Bcl-2 in Bcl-2^−/−MEFs restores Bax activation by NuBCP

Molecule: NuBCP-20: 20 amino acid peptide (aa 480 to 499) of Nur77 (GDWIDSILAFSRSLHSLLVD; UniProt P22736 480-499, looked up, fragment)
apoptotic effect ([8]; r8 conjugate): potent apoptotic effect in various cancer cell lines | apoptotic potency relative to Bid BH3 peptide ([8]; various cancer cell lines): more potent than a BH3 peptide derived from the pro-apoptotic Bcl-2 family member Bid | apoptosis induction [9]: Neither NuBCP-20 nor NuBCP-9 induced the apoptosis of normal primary mammary epithelial cells

Molecule: FSRSLHSLL (peptide, UniProt P22736 489-497, looked up) [NuBCP-9 (unlabeled, in vitro assays)]
stoichiometry N (GST-Bcl-2 [10]): 1

More lines, now with the values ahead:

Kd (GST-Bcl-2/1-90 [4]): 2.5 µM
Molecule: FITC-D-NuBCP-9-r8 (from UniProt P22736 489-497) (peptide)

FP change with GST-Bcl-2 (GST-Bcl-2 [5]): little affected
Molecule: FITC-NuBCP-9/AA: FITC-labeled NuBCP-9/AA ({FITC}-ASRSLHSLA; also: r8 (D-Arg octamer) attached, end not given here)

Kd (GST-Bcl-XL [11]): 0.145 µM
Molecule: VHLTLRQAGDDFSRR (also: F5M-labelled Cys, position not given here) [F5M-Bcl-2 BH3 peptide]

Kd (GST-Bcl-2/1-90 [12]): 1.7 µM
Molecule: {FITC}-FSRSLHSLL[dR][dR][dR][dR][dR][dR][dR][dR] (peptide, UniProt P22736 489-497, looked up) [FITC-NuBCP-9-r8]

From publication PMC2667967 (Cancer cell, 2008)
